The values below come from ChEMBL document CHEMBL3045665, “Synthesis and in vitro antiproliferative activity of novel (4-chloro- and 4-acyloxy-2-butynyl)thioquinolines” (2011).

What all share (type): functional
The subject of one assay is T47D. Description: Antiproliferative activity against Homo sapiens (human) T47D cells after 72 hr. The following applies: read-out: ID50 (the source's name). In outline: (§1)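 Cells in opti-MEM with 2 mM glutamine, streptomycin, penicillin and 5% FCS at 37°C and 5% CO2. Plated at 10^4 cells/well 24 h before treatment, then exposed 72 h to 0.1–100 µg/ml (1 mg/ml stock in 10% DMSO, diluted in medium). Cells fixed with cold 50% TCA, stained with 0.4% SRB, dye extracted in 10 mM Tris, OD 540 nm. ID50 versus untreated control. Triplicates, 3–5 experiments.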

In another assay the test system is CCRF-CEM. Description: Antiproliferative activity against Homo sapiens (human) CCRF-CEM cells after 72 hr. The settings on record: read-out: ID50 (the source's name). In outline: (§2)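 Leukemia cells were grown in suspension in opti-MEM with 2 mM glutamine, antibiotics and 5% FCS (37°C, 5% CO2) and seeded at 10^4 cells/well 24 h beforehand. They were exposed 72 h to 0.1–100 µg/ml (1 mg/ml stock in 10% DMSO). MTT was added for the final 3–4 h, followed by SDS/DMF lysis for 24 h and OD at 570 nm. ID50 is relative to untreated control; triplicates, 3–5 experiments.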

Assay [1] in a line: Antiproliferative activity against Homo sapiens (human) SW707 cells after 72 hr. The settings on record: SW707, 72 h, read-out: ID50 (the source's name). A digest of the protocol: as §1
The subject of a further assay is B16. Put plainly: Antiproliferative activity against Mus musculus (mouse) B16 cells after 72 hr. The following applies: B16, 72 h, read-out: ID50 (the source's name). In outline: as §1
The test system of another assay is P388. Description: Antiproliferative activity against Mus musculus (mouse) P388 cells after 72 hr. The settings on record: P388, 72 h, read-out: ID50 (the source's name). A digest of the protocol:
as §2

Values after ≈ are worked out from the molar mass of the structure shown.

Turning to `ClCC#CCSc1cnc2ccccc2c1Cl`, the IC50 with T47D came out at 3.2 µg/mL (≈ 11.3 µM); in the assay on CCRF-CEM, 3.7 µg/mL (≈ 13.1 µM); in assay [1] it was 3.3 µg/mL (≈ 11.7 µM); in the assay on B16, 4 µg/mL (≈ 14.2 µM); with P388, 13.4 µg/mL (≈ 47.5 µM).
In the same order, the values of `CSc1cnc2ccccc2c1SCC#CCCl` are 3.9 µg/mL (≈ 13.3 µM), 2.5 µg/mL (≈ 8.51 µM), 3.7 µg/mL (≈ 12.6 µM), 16.9 µg/mL (≈ 57.5 µM) and 2.7 µg/mL (≈ 9.19 µM).
As to `CSc1cnc2ccccc2c1[Se]CC#CCCl`, the IC50 was determined as 0.7 µg/mL (≈ 2.05 µM) in the assay on T47D; 1.7 µg/mL (≈ 4.99 µM) in the assay with CCRF-CEM; 3.2 µg/mL (≈ 9.39 µM) in assay [1]; 3.5 µg/mL (≈ 10.3 µM) in the assay on B16; 0.4 µg/mL (≈ 1.17 µM) with P388.
For the compound `C#CCSc1cnc2ccccc2c1SCC#CCCl`, the IC50 in the assay with T47D is 5.8 µg/mL (≈ 18.2 µM); in the assay on CCRF-CEM it was 2.9 µg/mL (≈ 9.12 µM); in assay [1], 12.9 µg/mL (≈ 40.6 µM); in the assay on B16, 52.8 µg/mL (≈ 166 µM); with P388, 3 µg/mL (≈ 9.44 µM).
Taken in the same sequence, the figures for `C#CCSc1cnc2ccccc2c1[Se]CC#CCCl` were 0.4 µg/mL (≈ 1.1 µM), 1.8 µg/mL (≈ 4.93 µM), 3.2 µg/mL (≈ 8.77 µM), 7.1 µg/mL (≈ 19.5 µM) and 0.8 µg/mL (≈ 2.19 µM).
Taken in the same sequence, the figures for `OCC#CCSc1cnc2ccccc2c1SCC#CCCl` were 5.3 µg/mL (≈ 15.2 µM), 3.3 µg/mL (≈ 9.49 µM), 19.8 µg/mL (≈ 56.9 µM), 43.4 µg/mL (≈ 125 µM) and 5.1 µg/mL (≈ 14.7 µM).
For `OCC#CCSc1cnc2ccccc2c1[Se]CC#CCCl`, the IC50 in the assay on T47D worked out at 1.7 µg/mL (≈ 4.31 µM); in the assay with CCRF-CEM, 2.6 µg/mL (≈ 6.59 µM); in assay [1], 3.3 µg/mL (≈ 8.36 µM); in the assay on B16 it was 3.8 µg/mL (≈ 9.63 µM); with P388, 2 µg/mL (≈ 5.07 µM).
`O=C(O)c1ccccc1C(=O)OCC#CCSc1cnc2ccccc2c1Cl`: in the assay on B16, the IC50 worked out at 53.8 µg/mL (≈ 131 µM).
With `O=C(/C=C/c1ccccc1)OCC#CCSc1cnc2ccccc2c1Cl`, the IC50 amounted to 22.8 µg/mL (≈ 57.9 µM) in the assay on T47D; 15.4 µg/mL (≈ 39.1 µM) in the assay on CCRF-CEM; 48.8 µg/mL (≈ 124 µM) in assay [1]; 11.4 µg/mL (≈ 28.9 µM) in the assay on B16; 32.8 µg/mL (≈ 83.3 µM) in the assay on P388.
In the same order, the values of `CSc1cnc2ccccc2c1SCC#CCOC(=O)c1ccccc1C(=O)O` are 36.1 µg/mL (≈ 85.2 µM), 14.5 µg/mL (≈ 34.2 µM), 28.1 µg/mL (≈ 66.3 µM), 18.1 µg/mL (≈ 42.7 µM) and 35 µg/mL (≈ 82.6 µM).
`CSc1cnc2ccccc2c1[Se]CC#CCOC(=O)c1ccccc1C(=O)O`: the IC50 was 3.2 µg/mL (≈ 6.8 µM) in the assay with T47D; 4 µg/mL (≈ 8.5 µM) in the assay with CCRF-CEM; 3.7 µg/mL (≈ 7.87 µM) in assay [1]; 3.1 µg/mL (≈ 6.59 µM) in the assay on B16; 19.1 µg/mL (≈ 40.6 µM) in the assay on P388.
With `CSc1cnc2ccccc2c1SCC#CCOC(=O)c1ccccc1`, the values for the IC50 in the assay on CCRF-CEM and in the assay on B16 were 22.2 µg/mL (≈ 58.5 µM) and 17.8 µg/mL (≈ 46.9 µM), respectively.
Regarding `CSc1cnc2ccccc2c1[Se]CC#CCOC(=O)c1ccccc1`, the IC50 with T47D was found to be 2.2 µg/mL (≈ 5.16 µM); in the assay on CCRF-CEM, 1.9 µg/mL (≈ 4.46 µM); in assay [1] it was 3.6 µg/mL (≈ 8.44 µM); in the assay with B16 it was 2.1 µg/mL (≈ 4.92 µM); with P388 it was 3.5 µg/mL (≈ 8.21 µM).
Consider `CCOC(=O)OCC#CCSc1c(SC)cnc2ccccc12`, for which the IC50 in the assay on T47D came out at 34.2 µg/mL (≈ 98.4 µM); with CCRF-CEM, 13.2 µg/mL (≈ 38 µM); in assay [1] it was 33.1 µg/mL (≈ 95.3 µM); in the assay on B16 it was 5.5 µg/mL (≈ 15.8 µM); in the assay on P388, 34.7 µg/mL (≈ 99.9 µM).
On to `CSc1cnc2ccccc2c1SCC#CCOC(=O)/C=C/c1ccccc1`, for which the IC50 was 71.9 µg/mL (≈ 177 µM) in the assay with T47D, 18.1 µg/mL (≈ 44.6 µM) in the assay on CCRF-CEM, 66.6 µg/mL (≈ 164 µM) in assay [1] and 9.4 µg/mL (≈ 23.2 µM) with B16.
Take `CSc1cnc2ccccc2c1[Se]CC#CCOC(=O)/C=C/c1ccccc1`: the IC50 with T47D was 4.3 µg/mL (≈ 9.5 µM); in the assay on CCRF-CEM, 17.8 µg/mL (≈ 39.3 µM); in assay [1], 4.7 µg/mL (≈ 10.4 µM); in the assay on B16, 3.1 µg/mL (≈ 6.85 µM); with P388, 43.9 µg/mL (≈ 97 µM).
On to `C#CCSc1cnc2ccccc2c1SCC#CCOC(=O)/C=C/c1ccccc1`, for which the results for the IC50 in the assay on CCRF-CEM and in the assay on B16 were 50.9 µg/mL (≈ 118 µM) and 14.7 µg/mL (≈ 34.2 µM), respectively.
